Published values pooled from the literature.
Lines come from different studies, so protocols differ.

`COc1nc(-c2cccc(-c3ccccc3)c2C)ccc1CNCCNC(=O)CCCCCCCCCCC(=O)N1CCN(CCNC(=O)c2cc3c(=O)n4cccc(C)c4nc3n(CCc3cccs3)c2=N)CC1` has a Cmax of 0.3 µg/mL (male Sprague-Dawley rat, plasma; intraperitoneal, 4 mg/kg).
`Cc1c(C)c2c(c(C)c1O)CCC(C)(COc1ccc(CC3SC(=O)NC3=O)cc1)O2` (centres unmarked) gave a viability of 9% (THLE-2; cell growth or viability, MTT; 100 µM, 72 h).
With `C[C@H]1Oc2cc(cnc2N)-c2c(nn(C)c2C#N)CN(C)C(=O)c2ccc(F)cc21` the Cmax was 2.48 µg/mL (male Sprague-Dawley rat, plasma; oral, 50 mg/kg, single dose).
With `CC(=O)Nc1ccc(O)cc1` the viability was 29.1% (THLE-2; cell growth or viability, MTT; 100 µM, 72 h).
The bioavailability of `CNS(=O)(=O)c1ccc(Nc2ncc3cc(Cl)c(=O)n(C4CCCC4)c3n2)c(C)c1` is reported as 3% (rat, plasma; oral, 10 mg/kg).
`NCc1cc2c(cc1F)C(=O)N(C1CCC(=O)NC1=O)C2` (centres unmarked) gave a half-life of 2.2 h (male cynomolgus monkey, plasma; oral, 0.3 mg/kg).
`C[C@]1(O)CCCN(c2nc(Nc3ccc(S(=O)(=O)N[C@H]4CC[C@H](CN5CCN(c6ccc(C7CCC(=O)NC7=O)c(F)c6)CC5)CC4)cc3F)ncc2C(F)(F)F)C1` (some centres unmarked) has a bioavailability of 24% (rat, plasma; oral, 10 mg/kg).
`CC[C@H](C)[C@H](NC(=O)[C@@H]1CCCN1C(=O)CNC(=O)[C@H](Cc1ccccc1)NC(=O)[C@H](CC(N)=O)NC(=O)[C@H](CC(N)=O)NC(=O)[C@H](CO)NC(=O)[C@H](CO)NC(=O)[C@H](Cc1c[nH]cn1)NC(=O)[C@H](CCCNC(=N)N)NC(=O)[C@H](CC(C)C)NC(=O)[C@H](Cc1ccccc1)NC(=O)[C@H](CCC(=O)O)NC(=O)[C@H](C)NC(=O)[C@H](CC(C)C)NC(=O)[C@H](CCCNC(=N)N)NC(=O)[C@H](CCC(N)=O)NC(=O)[C@@H](NC(=O)[C@H](C)NC(=O)[C@@H]1CSSC[C@H](NC(=O)[C@H](CCCCN)NC(=O)CC[C@H](NC(=O)CCCCCCCCCCCCCCCCCCC(=O)O)C(=O)O)C(=O)N[C@@H](CC(N)=O)C(=O)N[C@@H]([C@@H](C)O)C(=O)N[C@@H](C)C(=O)N[C@@H]([C@@H](C)O)C(=O)N1)[C@@H](C)O)C(=O)N[C@@H](CC(C)C)C(=O)N1CCC[C@H]1C(=O)N1CCC[C@H]1C(=O)N[C@H](C(=O)N[C@@H](CC(N)=O)C(=O)N[C@H](C(=O)NCC(=O)N[C@@H](CO)C(=O)N[C@@H](CC(N)=O)C(=O)N[C@H](C(=O)N1CCC[C@H]1C(N)=O)[C@@H](C)O)C(C)C)[C@@H](C)O` gave a half-life of 62 h (cynomolgus monkey, plasma; subcutaneous, 20 nmol/kg, single dose).
